Screening results deposited in PubChem BioAssay by Broad Institute.
CDK5 inh: CDK5/p35 (human) kinase inhibition | 0.01% of 330,000 active | inhibition, % at 10 µM | Q00535+Q15078 | Recombinant CDK5/p35, ADP-Glo luminescence, 60 min;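 active = highest replicate inhibition of at least 50% and at least 75% of replicates reaching 50%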;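 note: plate controls were DMSO neutral control for no effect and GW8510 at 10 µM for full effect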
GSK3B inh: human GSK3beta kinase inhibition; P49841; GST-GSK3beta kinase, ADP-Glo luminescence, 60 min; active compounds read low; activity score (negative = inhibition), % at 10 µM; 0.038% of 300,000 active; AID 2097;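 active = more than half of replicate wells score below -50%, meaning over 50% inhibition versus plate controls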;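 note: 0% = median DMSO wells and -100% = median GW8510 positive control wells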
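Test system: GST-tagged human GSK3beta kinase, cell-free; evaluation: activity score scaled between in-plate DMSO and GW8510 controls; measured by: ADP-Glo luminescence; incubation: 60 min reaction, RT; benchmarks: DMSO and 20 µM GW8510; reagent: peptide substrate plus 25 µM ATP (final); medium: Tris/MgCl2 kinase buffer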
GSK3A inh: blocks human GSK-3 alpha kinase | 0.1% of 320,000 active | AID 2650 | ADP-Glo luminescence, 60 min | inhibition, % at 10 µM | P49840;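 active = more than half of replicates show inhibition above 20%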;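 note: GST-tagged GSK-3 alpha with peptide substrate and 25 µM ATP; 0% = DMSO neutral wells and 100% = GW8510 positive control wells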
Dyrk1A ADPGlo: Dyrk1A (rat) kinase inhibition | Q63470 | ADP-Glo luminescence, NFATc1 peptide | inhibition, % at 12.5 µM | 0.43% of 310,000 active | AID 504441; in the data active = inhibition above about 50%;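 note: plate controls were vehicle with enzyme for no effect and no enzyme for full effect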
STK33 inh: human STK33 kinase inhibition; Q9BYT3; inhibition, % at 10 µM; purified STK33, MBP phosphorylation, ADP-Glo luminescence; AID 2661; 0.073% of 320,000 active;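 active = inhibition at or above 25%, using the most active replicate where run in duplicate; inactive = inhibition below 25%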
Dyrk1A artifact: ADP-Glo luciferase interference, Dyrk1A counter-screen; shares compounds with Dyrk1A ADPGlo; ADP-Glo luciferase artifact assay, no Dyrk1A, luminescence; AC50, µM (top dose mostly 12 µM), for the others: at the top dose activity change, negative = inhibition; 1,300 tested, under 10 active; AID 588348;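 active = fitted half-maximal dose AC50 no more than ten times the top valid tested dose, with luminescence dropping as dose rises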
An asterisk follows results filed as active; · = no result given. This excerpt belongs to a sample that is enriched for hits.

SMILES	CDK5 inh	GSK3B inh	GSK3A inh	Dyrk1A ADPGlo	STK33 inh	Dyrk1A artifact
O=C(COc1cccnc1[N+](=O)[O-])c1ccc(Cl)s1	-1	2	0	8	1	·
CN1/C(=N\O)c2cccc3cccc1c23	0	-2	·	66*	12	10%
Nc1cc2c([N+](=O)[O-])cccc2o1	0	-1	-2	60*	1	8%
O=C(O)c1cccc(-c2ccc(/C=N/Nc3ccc([N+](=O)[O-])cc3)o2)c1	1	-2	13	60*	1	8%
Cc1ccccc1Cn1c(-c2cncs2)nc2ccccc21	-2	-6	-1	5	-2	·
Nc1nc2ccc([N+](=O)[O-])cc2[nH]1	1	-1	-1	55*	10	7%
O=C(COC(=O)C1CCCC1)Nc1ncc(Cl)cc1Cl	0	4	-1	9	0	·
CCOC(=O)c1ccc(N=Nc2c(C)c(C#N)c(O)[nH]c2=O)cc1	2	1	·	-54	-1	·
O=C(Nc1nc(-c2ccncc2)cs1)c1ccco1	5	2	0	76*	2	6%
C/C(NCCCn1ccnc1)=C(\C#N)C(N)=O	0	-22	51*	6	-1	·
CC(/C=C/c1ccc(O)cc1)=N/O	14	-5	14	89*	9	9%
